In publication PMC6369923 (Journal of immunology (Baltimore, Md. : 1950), 2019):
Ends that are not written are not given here.

Legend:
[1] = tested on: MRGPRX2 (RBL-2H3 cells stably expressing MRGPRX2); test: RBL-MRGPRX2 degranulation; format: cell-based
Procedure, shortened: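 RBL-2H3 cells stably expressing MRGPRX2 were kept in 1 mg/mL G418. Cells were seeded at 5 × 10^4 per well and cultured overnight with or without pertussis toxin (100 ng/mL, 16 h), then washed twice into HEPES buffer with 0.1% BSA. Optional resveratrol was 100 μM for 5 min. Cells were stimulated with test compound for 30 min at 37°C, and β-hexosaminidase release was measured with 1 mM PNAG (1 h, 37°C) at A405 as percent of total.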

[2] = tested on: MRGPRX2 (RBL-MRGPRX2 cells); test: Ca2+ mobilization in RBL-MRGPRX2 cells; format: cell-based; settings: PTx 100 ng/mL, 16 h, Indo-1, agonist compound 48/80 1 μg/mL, AG-30/5C 1 μM or Icatibant 20 μg/mL, representative traces
[3] = tested on: MRGPRX2 (HTLA-MRGPRX2 cells); test: Ca2+ mobilization in HTLA-MRGPRX2 cells; format: cell-based; settings: compound 48/80 30 μg/mL, AG-30/5C 10 μM, Icatibant 30 μg/mL; FLIPR-Tetra; representative traces
Procedure, shortened: (§1)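 HTLA cells (HEK-293T stably expressing β-arrestin2-TEV) were stably transfected with the MRGPRX2-Tango or MRGPRX4-Tango plasmid, and a single-cell-derived clone was checked for receptor expression by anti-FLAG flow cytometry. Cells were plated at 10^4 per well on collagen and grown 24 h at 37°C, then loaded with Calcium 6 dye for 2 h at 37°C. After 1 h equilibration at room temperature, test compound was added and fluorescence imaged every 1 s for 5 min on FLIPR-Tetra.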

[4] = tested on: MRGPRX2 (HTLA-MRGPRX2 cells); settings: cited from earlier work
MRGPRX2 (human MC) = settings: cited from earlier work
[5] = treatment of hereditary angioedema; cited from earlier work
[6] = tested on: MRGPRX4 (HTLA-MRGPRX4 cells); test: Tango assay; format: cell-based; settings: nateglinide 30 μM, 16 h, 37°C, three experiments
Procedure, shortened: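 Tango line from HTLA cells (HEK-293T with β-arrestin2-TEV) stably transfected with MRGPRX4-Tango, single-cell cloned, surface FLAG confirmed by flow. Cells plated at 50,000/well on poly-L-lysine in triplicate, antibiotic-free medium, 6 h at 37°C, then agonist 16 h at 37°C; Bright-Glo luminescence. Ca2+ traces: Calcium 6 loading 2 h 37°C, 1 h room-temperature equilibration, FLIPR imaging every 1 s over 5 min.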

[7] = tested on: MRGPRX4 (HTLA-MRGPRX4 cells); test: Ca2+ mobilization in HTLA-MRGPRX4 cells; format: cell-based; settings: nateglinide 30 μM, AG-30/5C 10 μM, compound 48/80 30 μg/mL; FLIPR-Tetra; representative traces
Procedure, shortened: as §1

[8] = tested on: LAD2 cells (human MC line, endogenously expressing MRGPRX2); test: LAD2 degranulation; format: cell-based; settings: resveratrol 100 μM, 5 min, 30 min
Procedure, shortened: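 LAD2 cells were grown in StemPro-34 with rhSCF (100 ng/mL), washed, and seeded at 10^4 per well in HEPES buffer with 0.1% BSA. Where used, resveratrol pretreatment was 100 μM for 5 min, followed by stimulation with test compound for 30 min at 37°C. Supernatant or Triton X-100 lysate of unstimulated cells (total) was incubated with 1 mM PNAG for 1 h at 37°C, stopped with carbonate buffer, and read at A405. Result is percent β-hexosaminidase release; three experiments.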

[9] = tested on: MRGPRX2 (HTLA-MRGPRX2 cells); test: Tango assay; format: cell-based; settings: resveratrol 100 μM, 5 min
Procedure, shortened: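 HTLA cells (HEK-293T expressing β-arrestin2-TEV) stably transfected with MRGPRX2-Tango; single-cell clone, surface FLAG checked by flow. 50,000 cells/well on poly-L-lysine, triplicate, antibiotic-free medium, 6 h at 37°C; resveratrol 100 μM 5 min where used, then agonist 16 h at 37°C; Bright-Glo luminescence. Ca2+: Calcium 6 dye 2 h 37°C, 1 h room temperature, FLIPR read every 1 s for 5 min. Mean ± SEM, three experiments.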

[10] = tested on: IgE-mediated MC degranulation; settings: cited from earlier work
[11] = mice; cited from earlier work
MRGPRX2 = settings: LL-37 as agonist; cited from earlier work

Icatibant
effect of pertussis toxin on agonist-induced degranulation ([1]; RBL-MRGPRX2, PTx 100 ng/mL, 16 h, agonist compound 48/80 1 μg/mL or AG-30/5C 1 μM (p ≤ 0.001), or Icatibant 20 μg/mL): completely blocked | effect of pertussis toxin on agonist-induced Ca2+ mobilization [2]: completely blocked Icatibant-induced degranulation but not Ca^2+ mobilization | peak Ca2+ mobilization, high concentration [3]: induced Ca^2+ mobilization although the peak was much shorter than compound 48/80 | β-arrestin-mediated gene expression (literature) ([4]; HTLA cells expressing MRGPRX2-Tango): does not activate β-arrestin-mediated gene expression | MC degranulation via MRGPRX2 (literature) (MRGPRX2 (human MC)): promotes MC degranulation via MRPGRX2 | injection site pseudo-allergic drug reaction [5]: injection site pseudo-allergic drug reaction in nearly every patient

CC(C)[C@H]1CC[C@H](C(=O)N[C@H](Cc2ccccc2)C(=O)O)CC1 [nateglinide]
β-arrestin-mediated gene expression via MRGPRX4 (Tango), in words ([6]; AG-30/5C 10 μM, compound 48/80 30 μg/mL): induces β-arrestin-mediated gene expression | increase in β-arrestin-mediated gene expression via MRGPRX4 [6]: > 100 fold | Ca2+ mobilization via MRGPRX4 [7]: causes an increase in Ca^2+ mobilization

human β-defensin 3: host defense peptide (GIINTLQKYYCRVRGGRCAVLSCLPKEEQIGKCSTRGRKCCRRKK; ends and bridges not checked; cysteine pairing not given here; UniProt P81534 23-67, looked up)
effect of PTx on MC degranulation and Ca2+ mobilization (literature) (MRGPRX2 (human MC)): inhibits MC degranulation in response to host defense peptide, human β-defensin 3 without affecting Ca^2+ mobilization

Oc1ccc(/C=C/c2cc(O)cc(O)c2)cc1 [resveratrol]
inhibition of Icatibant-induced degranulation, LAD2 ([8]; Icatibant 20 μg/mL): significant (p≤ 0.05 and p≤ 0.001) inhibition | inhibition of compound 48/80- and AG-30/5C-induced degranulation, LAD2 ([8]; compound 48/80 1 μg/mL or AG-30/5C 1 μM): significantly (p ≤0.05, 0.01 and 0.001) reduced degranulation | inhibition of Icatibant-induced degranulation, RBL-MRGPRX2 ([1]; resveratrol 100 μM, 5 min, Icatibant 20 μg/mL, 30 min): significant (p≤ 0.05 and p≤ 0.001) inhibition | inhibition of compound 48/80- and AG-30/5C-induced degranulation, RBL-MRGPRX2 ([1]; resveratrol 100 μM, 5 min, compound 48/80 1 μg/mL or AG-30/5C 1 μM, 30 min): significantly (p ≤0.05, 0.01 and 0.001) reduced degranulation | effect on AG-30/5C Tango response ([9]; AG-30/5C 10 μM overnight): no effect on Tango | inhibition of compound 48/80-induced β-arrestin gene expression (Tango) ([9]; compound 48/80 3.0, 10 and 20 μg/mL overnight): significant (p≤ 0.01 and p≤ 0.001) inhibition | inhibition of constitutive MRGPRX2-mediated Tango ([4]; NIH Clinical Collection library (NCC-1) screen): inhibitor of constitutive MRGPRX2-mediated Tango | inhibition of IgE-mediated MC degranulation [10]: activates sirtuin 1 (sirt1) to inhibit IgE-mediated MC degranulation

LL-37
activation of human MC via MRGPRX2 (literature) (MRGPRX2 (human MC)): activate human MC | vaccine adjuvant activity [11]: safe and effective vaccine adjuvant in mice | receptor phosphorylation, desensitization and internalization (MRGPRX2): resistant to phosphorylation, desensitization and internalization
